Results on 11 compounds are retold here after ChEMBL document CHEMBL1127310, “Synthesis and anticonvulsant activities of alpha-acetamido-N-benzylacetamide derivatives containing an electron-deficient alpha-heteroaromatic substituent” (1994).

Common to all, as to format: functional
Test [1] is filed under the species Mus musculus. The test is described as follows: Median neurologically impairing dose was determined in mice using the rotarod test. The method, boiled down:
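Male Carworth Farms No. 1 mice dosed ip and placed on a 1-in. knurled rod turning at 6 rpm. Neurotoxicity means failure to stay on the rod for 1 min. Four mice per dose in the screen, then normally eight mice per dose for the dose-response, at time of peak effect.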
Background: Falling from the rotarod earlier than controls is read as motor impairment.

Test [2] in a line: Protective Index was determined using the ratio of TD50/ED50 value. The method, boiled down:
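PI is TD50/ED50 in ip-dosed mice. TD50 comes from the rotorod or the horizontal screen test. ED50 comes from the MES test. Not determined when there was no MES activity below 100 mg/kg.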

The subject of test [3] is Mus musculus. The test is described as follows: Effective dose required to prevent tonic extension of the hind limbs in mice in the maximal electroshock seizures (MES) test when administered intraperitoneally. To be noted: Hindlimb, ip. The procedure, abridged:
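Male Carworth Farms No. 1 mice, drug given ip. Seizures elicited by 60-cycle alternating current, 50 mA, for 0.2 s via corneal electrodes. Protection means no tonic hind-limb extension. Phase I screen at 30, 100 and 300 mg/kg. Dose-response then run at varied doses, normally eight mice per dose, at time of peak effect (0.5 h or 0.25 h).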
(The maximal electroshock test induces tonic seizures with an electrical stimulus.)

As a reminder, the TD50 is the 50% point of the dose-response relation for the toxic effect studied. Read a low TD50 as greater toxicity. Consider `CC(=O)NC(C(=O)NCc1ccccc1)c1cccs1` (centres undefined), for which the TD50 in the test filed under Mus musculus [1] is under 100 mg/kg.

The compound `CC(=O)NC(C(=O)NCc1ccccc1)c1ccccc1` (centres undefined) yielded a TD50 in the test listed under Mus musculus [1] of over 40 mg/kg.

`CC(=O)NC(C(=O)NCc1ccccc1)c1ccco1` (centres undefined) gave a TD50 in the test listed under Mus musculus [1] of about 40 mg/kg. Moreover, in test [2], the PI is over 3.9.

As to `CC(=O)NC(C(=O)NCc1ccccc1)c1ncco1` (centres undefined), the TD50 in the test listed under Mus musculus [1] stood at 38.6 mg/kg. Also, the PI in test [2] is 3.7.

The term ED50 denotes the dose that gives a 50% effect, or the effect in half of the subjects. Low values mean an effect at a small dose, high ones a need for a large dose. In the case of `CC(=O)NC(C(=O)NCc1ccccc1)c1ncccn1` (centres undefined), in the test on Mus musculus [3], the ED50 was 8.1 mg/kg. In the test filed under Mus musculus [1], the TD50 came to 56.7 mg/kg. The PI in test [2] stood at 7.

With `CC(=O)NC(C(=O)NCc1ccccc1)c1cnccn1` (centres undefined), the 50% effect level with Mus musculus [3] (ED50) was put at a dose of 14.8 mg/kg. In the test listed under Mus musculus [1], this compound showed a TD50 of 58.2 mg/kg. Besides, in test [2], the PI was determined as 3.9.

`CCC1(c2ccccc2)C(=O)NC(=O)NC1=O` [PHENOBARBITAL] gave a TD50 in the test filed under Mus musculus [1] of 69 mg/kg.

Turning to `CC(=O)NC(C(=O)NCc1ccccc1)c1ccccn1` (centres undefined), the ED50 in the test with Mus musculus [3] is 10.8 mg/kg. The compound also had a TD50 in the test filed under Mus musculus [1] of under 100 mg/kg.

For `CC(=O)NC(C(=O)NCc1ccccc1)c1ccc[nH]1` (centres undefined), the TD50 in the test listed under Mus musculus [1] is under 100 mg/kg.

The compound `CC(=O)NC(C(=O)NCc1ccccc1)c1nccs1` (centres undefined) had a TD50 in the test filed under Mus musculus [1] of 69.1 mg/kg. Moreover, in test [2], the PI came out at 5.7.

In the test filed under Mus musculus [1], `CC(=O)NC(C(=O)NCc1ccccc1)c1ccsc1` (centres undefined) gave a TD50 of under 100 mg/kg.
